Hits are enriched below; roughly 1.4% of the tested compounds scored in any of these assays.
ABCB6 inh 2 = ABCB6 transporter inhibitors, primary screen, K562-ABCB6 cells, flow cytometry, MLPCN library; AID 602162, 2011; ATP-binding cassette sub-family B member 6 (Homo sapiens), Q9NP58; fluorescence ratio to DMSO, % at 10 µM; K562-ABCB6 porphyrin accumulation, 1 h; stronger effect = lower value; 0.19% of 360,000 active;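 active = fluorescence ratio to DMSO below 75%, the collection mean minus 3 SD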;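 note: signal is porphyrin accumulated inside mitochondria; 100% equals median channel fluorescence of DMSO control wells; lower ratio means ABCB6 inhibition with less porphyrin fluorescence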
TNAP inh hi DEA = human TNAP enzyme inhibitors, primary screen, biochemical, luminescent, high phosphate acceptor level, uHTS. Alkaline phosphatase, tissue-nonspecific isozyme (Homo sapiens), P05186. inhibition, % at 20 µM. purified TNAP, CDP-star luminescence, 1 M DEA. AID 1135, 2008. 0.03% of 200,000 active;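 active = over 50% inhibition of tissue-nonspecific alkaline phosphatase at 20 µM in the single-dose screen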;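 note: plate controls were DMSO wells for no effect and EDTA-quenched wells as full inhibition for full effect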
Target sequence (P05186 whole entry, looked up): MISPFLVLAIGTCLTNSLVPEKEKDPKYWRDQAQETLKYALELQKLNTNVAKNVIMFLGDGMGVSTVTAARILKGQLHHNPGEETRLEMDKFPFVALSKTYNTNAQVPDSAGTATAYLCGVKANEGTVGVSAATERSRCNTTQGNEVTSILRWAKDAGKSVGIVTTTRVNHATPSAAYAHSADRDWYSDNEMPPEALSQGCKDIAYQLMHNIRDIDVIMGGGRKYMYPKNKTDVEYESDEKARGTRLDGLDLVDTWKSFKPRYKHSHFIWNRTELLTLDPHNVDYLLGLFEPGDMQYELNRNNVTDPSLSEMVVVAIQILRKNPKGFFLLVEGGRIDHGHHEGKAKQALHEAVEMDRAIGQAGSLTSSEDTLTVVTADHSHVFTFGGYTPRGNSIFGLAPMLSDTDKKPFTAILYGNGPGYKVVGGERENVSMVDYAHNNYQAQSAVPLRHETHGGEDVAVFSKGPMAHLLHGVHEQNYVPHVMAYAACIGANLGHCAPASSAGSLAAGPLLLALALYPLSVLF
TNAP inh noacc = human TNAP enzyme inhibitors, primary screen, biochemical, luminescent, no phosphate acceptor, uHTS | 0.26% of 200,000 active | Alkaline phosphatase, tissue-nonspecific isozyme (Homo sapiens), P05186 | purified TNAP, CDP-star luminescence, 30 min | inhibition, % at 20 µM;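 active = tissue-nonspecific alkaline phosphatase inhibition above about 50% at 20 µM in the single-dose screen, limit read from the data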;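 note: 0% = DMSO negative control and 100% = EDTA positive control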
TNAP act hi DEA = TNAP activators at high phosphate acceptor level, primary screen, biochemical, luminescence, uHTS; purified TNAP, CDP-star luminescence, 1 M DEA, 30 min; stronger effect = higher value; 0 = EDTA background, 1 = DMSO-only activity; activation factor at 20 µM; 200,000 tested, under 10 active; AID 1136, 2008;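 active = activation factor at least 2 at 20 µM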
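Assay system: human TNAP; Input: enzyme diluted 1/800 final; Reagent: CDP-star luminogenic substrate at 100 µM final; Timing: 30 min, room temperature; Signal: luminescence; Evaluation: TNAP activation factor scaled between EDTA and DMSO control wells.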
CHT allo act = CHT positive allosteric modulators, primary screen, cell-based, membrane potential dye, choline EC20. High affinity choline transporter 1 (Homo sapiens), Q9GZV3. CHT-expressing cells; stronger effect = higher value; LV-AA mutant CHT in HEK293 cells. B-score at 10 µM. 0.49% of 310,000 active. AID 488977, 2010;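 active = initial fluorescence not abnormally high and integrated response B-score, plate-corrected, over 3 SD above library mean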
CHT block = inhibitors of human choline transporter CHT; High affinity choline transporter 1 (Homo sapiens), Q9GZV3; CHT-expressing cells, membrane potential dye, choline response; stronger effect = lower value; B-score at 10 µM; 0.86% of 310,000 active; AID 488975, 2010;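 active = B-score over 3 SD under the library average, and starting fluorescence ratio not unusually high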;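 note: choline stimulus applied at its EC90 after an EC20 pre-addition; B-score computed on integrated fluorescence ratio after choline addition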
ABCB6 inh CP1 = ABCB6 transporter inhibitors, confirmation, K562-ABCB6 cells, flow cytometry, cherry pick 1; 700 tested, under 10 active; shares compounds with ABCB6 inh 2; K562-ABCB6 porphyrin accumulation, 1 h; stronger effect = lower value; ratio response (% of DMSO), % at 10 µM;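 active = repeat-averaged ratio response below 75% of DMSO, the collection mean minus 3 SD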;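 note: median porphyrin fluorescence at 575 nm with 488 nm excitation from mitochondria; lower ratio means less porphyrin signal so ABCB6 inhibition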
The depositor's hits bear a star; i = inactive; x = no result given.

SMILES	ABCB6 inh 2	TNAP inh hi DEA	TNAP inh noacc	TNAP act hi DEA	CHT allo act	CHT block	ABCB6 inh CP1
CCOC(=O)N1CCC(NC(=O)CN(c2ccc(C(C)C)cc2)S(=O)(=O)c2c(C)nn(C)c2C)CC1	97.0	x	x	x	i	i	x
COc1cc2[nH]c(=S)nc(NC3CCCCCC3)c2cc1OC	73.0*	0.0	-5.6	1	i	i	99.0
CC1(C(=O)NS(=O)(=O)c2ccc(Cl)cc2)CCN1C(=O)C1(c2ccc(Cl)cc2)CCC1 (configuration not stated)	97.0	x	x	x	x	x	99.0
COc1ccc(Cl)cc1NC(=O)COC(=O)CCCC1=NS(=O)(=O)c2ccccc2N1	101.0	x	x	x	i	i	102.0
O=C(c1cccs1)N1CCC(c2nc3c(nnn3Cc3cccc(Cl)c3)c(=O)[nH]2)CC1	101.0	x	x	x	i	i	99.0
N#Cc1c(Nc2ccccc2)sc(C(=O)C2CC2)c1N	101.0	-5.7	-2.5	1.1	i	i	x
CCCn1nc(NS(=O)(=O)c2cccc3nonc23)c2cc3cc(C)ccc3nc21	112.0	x	x	x	i	i	x
CCN(CC)CCNC(=S)N1CCn2c(nc3ccccc32)C1	99.0	-1.1	-12.4	1	i	i	x
COC(=O)[C@@]1(Cc2ccc(F)cc2)[C@H]2c3cc(C(=O)N(C)C)n(CC4CC4)c3C[C@H]2CN1C(=O)c1ccccc1	99.0	x	x	x	x	x	x
O=C(O)c1ccc(CSCc2ccco2)cc1	74.0*	-2.1	-11.9	1	i	i	99.0
O=C(O)C(Cc1ccc(Cl)cc1)NS(=O)(=O)c1ccc(Cl)cc1 (configuration not stated)	49.0*	x	x	x	i	i	102.0
O=C(COC(=O)CCCC1=NS(=O)(=O)c2ccccc2N1)Nc1ccc(Br)cc1	104.0	x	x	x	i	i	97.0
CCc1ccc(C(C(=O)NC2CCCC2)N(Cc2cccnc2)C(=O)c2csnn2)cc1 (configuration not stated)	98.0	x	x	x	i	i	x
CN(C)c1ccc(C(=O)Nc2ccc(S(=O)(=O)NC3=NCCCCC3)cc2)cc1	99.0	-8.0	-12.8	1.1	i	i	x
Cc1ccc(F)c(S(=O)(=O)NC(=O)C2(C)CCN2C(=O)C2(c3ccc(Cl)cc3)CC2)c1 (configuration not stated)	975.0	x	x	x	x	x	99.0
O=C(NCc1ccccc1)c1cc(-c2cccs2)on1	62.0*	-4.0	-8.2	1	i	i	101.0
CCOC(=O)C1=C(COC(=O)c2ccc(Br)c(S(=O)(=O)N3CCOCC3)c2)NC(=O)NC1C (configuration not stated)	96.0	x	x	x	x	x	x
CCN(Cc1ccccc1)Cc1c(C)[nH]c2c(C)c(C)ccc2c1=O	55.0*	-0.4	-2.6	1	i	i	99.0
CC1(/[N+]([O-])=C/c2ccccc2F)CCCCC1=O (configuration not stated)	104.0	-3.2	-1.9	1	i	i	x
NC(=S)N/N=C/c1ccccc1OCc1cccc(Cl)c1	98.0	24.0	1.3	0.8	i	i	x
CCn1c2ccccc2c2cc([N+](=O)[O-])ccc21	98.0	-1.9	7.8	1	i	i	x
O=C(c1cccs1)N1CCC(c2nc3c(nnn3Cc3c(Cl)cccc3Cl)c(=O)[nH]2)CC1	96.0	x	x	x	i	i	100.0
CCCCC[C@@H](C)N1C[C@@H](COCc2ccccc2)Oc2cc(N3CCC[C@@H]3CO)ccc2S1(=O)=O	97.0	x	x	x	x	x	x
Cc1ccc2c(c1)c1c3n2CCN=C3CCC1	100.0	-5.8	-12.6	1.1	i	i	x
O=C(c1ccco1)N1CCC(c2nc3c(nnn3Cc3ccc(F)cc3)c(=O)[nH]2)CC1	98.0	x	x	x	i	i	100.0
SMILES	ABCB6 inh 2	TNAP inh hi DEA	TNAP inh noacc	TNAP act hi DEA	CHT allo act	CHT block	ABCB6 inh CP1
Cc1ccc(CC(=O)NCCCc2ccccc2)cc1	92.0	-9.3	-5.5	1.1	i	i	x
O=[N+]([O-])c1ccc(S(=O)(=O)Nc2ccc(-c3ccccc3)cc2)cc1	92.0	x	x	x	x	x	x
C[C@H](CO)N1C[C@H](C)[C@@H](CN(C)Cc2ccc(Cl)c(Cl)c2)Oc2ccc(NC(=O)Cn3cnnn3)cc2C1=O	96.0	x	x	x	x	x	x
CCC(CC)C(=O)N(C)c1c(C)nc2c(OCC(=O)C(C)(C)C)cccn12	100.0	x	x	x	x	x	x
CC1(C(=O)NS(=O)(=O)c2ccccc2)CCN1C(=O)C1(c2ccc(Cl)cc2)CC1 (configuration not stated)	71.0*	x	x	x	x	x	102.0
CCn1c(SCC(=O)Nc2nccs2)nnc1-c1ccc(S(=O)(=O)N2CCCCCC2)cc1	95.0	-9.5	-4.6	1.1	i	i	x
O=C(c1ccc(COc2ccccc2Br)o1)N1N=C(C(F)F)CC1(O)C(F)F (configuration not stated)	96.0	0.0	-7.2	1	i	i	101.0
CC1(C)CC(=O)C(C=Nc2ccc(NC3=C(C#N)C(=O)CC(C)(C)C3)cc2)=C(O)C1	95.0	-0.5	-14.8	1	i	i	x
C[C@@H]1CNC(=O)c2c(C(=O)N[C@H](C)c3ccccc3)ncn21	96.0	x	x	x	x	x	x
Cc1cccc(N/N=C(\C=N\N)C(=O)c2ccc(Br)cc2)c1	x	2.6	-4.0	1	i	i	x
CCOC(=O)c1c(CC(C)C)csc1NC(=O)COC(=O)c1ccc(O)cc1	94.0	x	x	x	x	x	x
OC(COc1ccc(Br)cc1)Cn1ccnc1 (configuration not stated)	74.0*	x	x	x	i	i	99.0
CSc1nnc(CNS(=O)(=O)c2ccc(Br)cc2)n1C	102.0	x	x	x	i	i	x
CC1(C(=O)NS(=O)(=O)c2ccc3c(c2)CCO3)CCN1C(=O)C1(c2ccc(Cl)cc2)CCC1 (configuration not stated)	87.0	x	x	x	x	x	96.0

High-throughput results deposited in PubChem by several laboratories.
